Measured values: ChEMBL document CHEMBL3244172, “Easily hydrolyzable, water-soluble derivatives of (+/-)-alpha-5-[1-(indol-3-yl)ethyl]-2-methylamino-delta2-thiazoline-4-one, a novel antiviral compound” (J Med Chem, 1979)
Activity calls are given as the source filed them. The rule behind the calls is not given here.

How the values were obtained:
Influenza A virus [1] = assay: Antiviral activity against Influenza A virus Port Chalmers/1/73 (H3N2) infected in MDCK cells assessed as plaque reduction up to 100 ug/ml after 3 days by agar diffusion method; type: functional, organism-based
Summary of the method: (§1)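 Plaque reduction: varying compound concentrations were put in the agar overlay above infected monolayers. Coxsackie B1/HeLa was incubated 42 h at 37 °C; influenza/MDCK 3 days at 33 °C. PDD50 is the lowest concentration giving ≥50% fewer plaques than untreated controls.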

Coxsackievirus B1 [2] = assay: Antiviral activity against Coxsackievirus B1 infected in human HeLa cells assessed as plaque reduction up to 100 ug/ml after 42 hrs by agar diffusion method; type: functional, organism-based
Summary of the method: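 Compound mixed at varying concentrations into the agar overlay above Coxsackie B1-infected HeLa monolayers. Incubated 37 °C for 42 h. PDD50 is the lowest concentration giving ≥50% fewer plaques than untreated controls.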

MDCK = assay: Cytotoxicity against MDCK cells infected with Influenza A virus Port Chalmers/1/73 (H3N2) up to 100 ug/ml after 3 days by carbol fuchsin staining-based assay; type: cell-based, Canis lupus familiaris; settings: dog, 72 h
Summary of the method: (§2)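 MDCK monolayers infected with influenza had compound in the agar overlay and were incubated 3 days at 33 °C. Monolayers were stained with carbol fuchsin or neutral red. MCC is the lowest concentration causing morphological cell abnormalities.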

HeLa = assay: Cytotoxicity against human HeLa cells infected with Coxsackievirus B1 up to 100 ug/ml after 42 hrs by carbol fuchsin staining-based assay; type: cell-based
Summary of the method: (§3)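 HeLa monolayers infected with Coxsackie B1 under an agar overlay holding varying compound concentrations, incubated 37 °C, 42 h. Monolayers stained with carbol fuchsin or neutral red. MCC is the lowest concentration causing morphological abnormalities.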

Coxsackievirus B1 [3] = assay: Antiviral activity against Coxsackievirus B1 infected in human HeLa cells at 1 mg/ml by agar diffusion method; type: functional; settings: Enterovirus B; read-out: DIZ
Summary of the method: (§4)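 Agar diffusion: compounds were diluted to 1 mg/mL in Eagle's MEM from stocks of 10 mg/mL in water or 100 mg/mL in DMSO. 0.02 mL went into 6 mm wells cut in the agar overlay above infected monolayers (influenza in MDCK, Coxsackie B1 in HeLa). Read-out was the diameter (mm) of the plaque-free inhibition zone around each well.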

Coxsackievirus B1 [4] = assay: Antiviral activity against Coxsackievirus B1 infected in human HeLa cells assessed as plaque reduction after 42 hrs by agar diffusion method; type: functional; summary of the method: as §1
[5] = Cytotoxicity against human HeLa cells infected with Coxsackievirus B1 after 42 hrs by carbol fuchsin staining-based assay; type: cell-based; summary of the method: as §3
Influenza A virus [6] = assay: Antiviral activity against Influenza A virus Port Chalmers/1/73 (H3N2) infected in MDCK cells at 1 mg/ml by agar diffusion method; type: functional; settings: read-out: DIZ; summary of the method: as §4
Influenza A virus [7] = assay: Antiviral activity against Influenza A virus Port Chalmers/1/73 (H3N2) infected in MDCK cells assessed as plaque reduction after 3 days by agar diffusion method; type: functional; summary of the method: as §1
[8] = Cytotoxicity against MDCK cells infected with Influenza A virus Port Chalmers/1/73 (H3N2) after 3 days by carbol fuchsin staining-based assay; type: cell-based, Canis lupus familiaris; settings: dog; summary of the method: as §2
[9] = Solubility in water; type: physicochemical; settings: buffer
[10] = Stability in unbuffered aqueous solutions at pH >6 assessed as compound hydrolysis; type: physicochemical; settings: unbuffered aqueous solution
[11] = Stability in unbuffered aqueous solutions at pH >6 assessed as compound decarboxylation; type: physicochemical
[12] = Stability in aqueous solutions at neutral pH; type: physicochemical; settings: buffer
Influenza A virus [13] = assay: Antiviral activity against Influenza A virus Port Chalmers/1/73 (H3N2) infected in ferret assessed as serum antibody response to virus infection at 16 mg/kg administered intranasally 7 times on day 0 and 9 times on day 1 to day 3 by serum antibody response test relative to untreated control; type: functional, organism-based; parameters: dose 16 mg/kg
Summary of the method: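 Dosing was as in the other ferret groups: infected ferrets, hourly intranasal 0.2 mL of 50 mg/mL in water, 7 doses on day 0 and 9 on days +1 to +3. Blood was taken by cardiac puncture under Penthrane/N2O/O2 before and 10 days after infection. Sera were KIO4-treated to remove nonspecific inhibitors, then tested by hemagglutination inhibition against the infecting virus.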

Row | SMILES | zone of inhibition at 1000 µg/mL (Coxsackievirus B1 [3]) | PDD50 (Coxsackievirus B1 [4]) | MCC at 42 h [5] | zone of inhibition at 1000 µg/mL (Influenza A virus [6]) | PDD50 (Influenza A virus [7]) | MCC at 72 h [8] | other results
1 | CNC1=NC(=O)C(C(C)c2cn(C(C)=O)c3ccccc23)S1 (racemic) |  |  |  |  |  |  | Activity (Influenza A virus [1]): inactive; Activity (Coxsackievirus B1 [2]): inactive; Activity (MDCK): Non-toxic; Activity (HeLa): Non-toxic
2 | OC(c1ccccc1)c1nc2ccccc2[nH]1 (stereo not given) | 25 mm | 20 µg/mL | > 100 µg/mL |  |  |  | 
3 | CNC1=NC(=O)C(C(C)c2cn(C(=O)CCCC(=O)O)c3ccccc23)S1 (racemic) | 20 mm | 10 µg/mL | > 100 µg/mL | 24 mm | 5 µg/mL | 100 µg/mL | 
4 | CNC1=NC(=O)C(C(C)c2cn(C(=O)OC(C)(C)CN(C)C)c3ccccc23)S1.Cl (racemic) |  |  |  |  |  |  | solubility [9]: soluble; Stability [10]: Unstable; Stability [11]: Unstable
5 | CNC1=NC(=O)C(C(C)c2cn(C(=O)OC(C)CN(C)C)c3ccccc23)S1.Cl (racemic) |  |  |  |  |  |  | solubility [9]: soluble; Stability [10]: Unstable; Stability [11]: Unstable
6 | CNC1=NC(=O)C(C(C)c2cn(C(=O)CCC(=O)OC)c3ccccc23)S1 (racemic) |  |  |  |  |  |  | Activity (Influenza A virus [1]): inactive; Activity (Coxsackievirus B1 [2]): inactive; Activity (MDCK): Non-toxic; Activity (HeLa): Non-toxic
7 | CNC1=NC(=O)C(C(C)c2cn(C(=O)OCC(C)(C)[N+](C)(C)C)c3ccccc23)S1.[I-] (racemic) |  |  |  |  |  |  | Activity (Influenza A virus [1]): inactive; Activity (Coxsackievirus B1 [2]): inactive; Activity (MDCK): Non-toxic; Activity (HeLa): Non-toxic
8 | CNC1=NC(=O)C(C(C)c2cn(C(=O)CCC(=O)[O-])c3ccccc23)S1.[Na+] (racemic) |  |  |  |  |  |  | solubility [9]: soluble; Stability [12]: Stable
9 | CNC1=NC(=O)C(C(C)c2cn(C(=O)c3ccccc3C(=O)O)c3ccccc23)S1 (racemic) [listing 1 of 2 here] |  |  |  |  |  |  | Activity (Influenza A virus [1]): inactive; Activity (Coxsackievirus B1 [2]): inactive
10 | CNC1=NC(=O)C(C(C)c2c[nH]c3ccccc23)S1 (racemic) | 29 mm | 5 µg/mL | 30 µg/mL | 30 mm | 0.5 µg/mL | 3 µg/mL | 
11 | CNC1=NC(=O)C(C(C)c2cn(C(=O)OC(C)(C)CN(C)C)c3ccccc23)S1 (racemic) | 21 mm | 5 µg/mL | 30 µg/mL | 25 mm | 0.3 µg/mL | 3 µg/mL | 
12 | CNC1=NC(=O)C(C(C)c2cn(C(=O)CCC(=O)O)c3ccccc23)S1 (racemic) | 0 mm | 100 µg/mL | > 100 µg/mL | 0 mm | >100 µg/mL | > 100 µg/mL | 
13 | CNC1=NC(=O)C(C(C)c2cn(C(=O)OCC(C)(C)N(C)C)c3ccccc23)S1 (racemic) [listing 1 of 2 here] | 35 mm | 20 µg/mL | 100 µg/mL | 30 mm | 0.3 µg/mL | 3 µg/mL | 
14 | CNC1=NC(=O)C(C(C)c2cn(C(=O)c3ccccc3C(=O)O)c3ccccc23)S1 (racemic) [listing 2 of 2 here] |  |  |  |  |  |  | Activity (MDCK): Non-toxic; Activity (HeLa): Non-toxic
15 | CNC1=NC(=O)C(C(C)c2cn(C(=O)OC(C)CN(C)C)c3ccccc23)S1 (racemic) | 25 mm | 20 µg/mL | 100 µg/mL | 31 mm | 0.5 µg/mL | 10 µg/mL | 
16 | CCSC(=O)n1cc(C(C)C2SC(NC)=NC2=O)c2ccccc21 (racemic) |  |  |  |  |  |  | Activity (Influenza A virus [1]): inactive; Activity (Coxsackievirus B1 [2]): inactive; Activity (MDCK): Non-toxic; Activity (HeLa): Non-toxic
17 | CNC1=NC(=O)C(C(C)c2cn(C(=O)CCCC(=O)[O-])c3ccccc23)S1.[Na+] (racemic) |  |  |  |  |  |  | solubility [9]: soluble; Stability [12]: Stable
18 | CNC1=NC(=O)C(C(C)c2cn(C(=O)OCC(C)(C)N3CCOCC3)c3ccccc23)S1 (racemic) | 24 mm | 5 µg/mL | 100 µg/mL | 26 mm | 2 µg/mL | 30 µg/mL | 
19 | CNC1=NC(=O)C(C(C)c2cn(C(=O)c3ccccc3C(=O)[O-])c3ccccc23)S1.[Na+] (racemic) |  |  |  |  |  |  | solubility [9]: soluble; Stability [12]: Stable
20 | CNC1=NC(=O)C(C(C)c2cn(C(=O)OCc3ccccc3)c3ccccc23)S1 (racemic) |  |  |  |  |  |  | Activity (Influenza A virus [1]): inactive; Activity (Coxsackievirus B1 [2]): inactive; Activity (MDCK): Non-toxic; Activity (HeLa): Non-toxic
21 | CNC1=NC(=O)C(C(C)c2cn(C(=O)OCC(C)(C)N3CCOCC3)c3ccccc23)S1.Cl (racemic) |  |  |  |  |  |  | solubility [9]: soluble; Stability [10]: Unstable; Stability [11]: Unstable
22 | CNC1=NC(=O)C(C(C)c2cn(C(=O)OCC(C)(C)N(C)C)c3ccccc23)S1 (racemic) [listing 2 of 2 here] |  |  |  |  |  |  | Activity (Influenza A virus [13]): Active
